Screening data from PubChem.
Most compounds without a hit are left out; they make up all but 4.8% or so of the library.
SF-1 act: activates the human nuclear receptor SF-1 | Q13285 | CHO-K1 Gal4-SF-1 LBD luciferase reporter; % increase over DMSO SF-1-specific signal | activation, % at 10 µM | actives 1.9% (n = 65,000);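 active = activation above the mean activation of all tested compounds plus 3 SD, cut at about 50% in these data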
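Material: Transient Gal4-SF-1 LBD reporter, CHO-K1 | Input: 4,000 cells/well | Dosing: One dose, 10 µM compound, 1% DMSO | Incubation: 20 h compound treatment, 37 °C | Detection: SteadyLite luciferase luminescence | Evaluation: Percent activation relative to DMSO median and mock-transfected background | Benchmarks: DMSO-treated SF-1-transfected cells as negative, DMSO-treated mock-transfected cells lacking SF-1 as background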
PTK2B oligo ant: Pyk2 (human) oligomerization antagonism. Q293 cells, Pyk2 FERM NanoBiT luminescence; active compounds read low. z-score (the deposit names both 25 µM and 10 µM). actives 0.83% (n = 99,000);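 active = Z-score of -3 or lower, scaled per plate to the spread of control and sample wells; inactive = z-score above -3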;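 also: negative z-score means lost luminescence so less FERM oligomerization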
ERa SRC1 pot: enhances coactivator binding to human estrogen receptor alpha; actives 1.3% (n = 86,000); TR-FRET ERalpha-LBD/SRC-Cy5 coactivator binding, 2 h; 100 = basal binding, no effect; P03372; coactivator binding (% of control), % at 25.6 µM; AID 639; in the data active = activity above about 200%;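 also: binding measured in presence of low estradiol as agonist stimulus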
RORa activator: activators of human nuclear receptor RORA; P35398; CHO-K1 Gal4-RORA LBD luciferase reporter, luminescence; percent increase over mock-subtracted basal signal; activation, % at 10 µM; actives 1.5% (n = 65,000); AID 560;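 active = activation above the mean of all tested compounds plus 3 SD, cut at about 49% in these data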
Target sequence (P35398 whole entry, looked up, the tested form may be a part): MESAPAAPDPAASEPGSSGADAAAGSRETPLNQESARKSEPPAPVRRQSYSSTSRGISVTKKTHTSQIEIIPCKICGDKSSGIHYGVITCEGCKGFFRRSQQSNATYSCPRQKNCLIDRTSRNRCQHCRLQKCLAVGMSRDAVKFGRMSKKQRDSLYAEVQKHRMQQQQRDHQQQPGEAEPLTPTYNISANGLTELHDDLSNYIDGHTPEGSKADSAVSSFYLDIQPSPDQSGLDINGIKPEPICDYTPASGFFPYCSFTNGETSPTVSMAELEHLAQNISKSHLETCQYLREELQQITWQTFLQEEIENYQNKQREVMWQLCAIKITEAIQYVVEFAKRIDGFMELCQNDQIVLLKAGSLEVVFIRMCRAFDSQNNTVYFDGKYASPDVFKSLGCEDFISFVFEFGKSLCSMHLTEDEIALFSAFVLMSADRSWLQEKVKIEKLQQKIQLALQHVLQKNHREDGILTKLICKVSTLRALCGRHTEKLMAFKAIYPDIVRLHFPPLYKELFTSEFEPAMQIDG
ERa coact inh: ER-alpha (human) coactivator binding inhibition. P03372. TR-FRET ER-alpha LBD / SRC-1 peptide, estradiol-bound. inhibition, % at 25.6 µM. actives 1.7% (n = 86,000); in the data active = inhibition above about 50%
ERb coact inh: ER-beta (human) coactivator binding inhibition; Q92731; AID 633; actives 1.3% (n = 86,000); TR-FRET ER-beta LBD / SRC1-Cy5 peptide binding; receptor agonist-loaded with 1 µM estradiol; inhibition, % at 25.6 µM;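 active = compounds whose percent inhibition of the receptor-coactivator binding signal exceeds about 50% in the single-dose screen, limit read from the data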
Numbers stand for hits; n = inactive; x = no result given; [ ] = another dose, or the depositor's remark.

SMILES	SF-1 act	PTK2B oligo ant	ERa SRC1 pot	RORa activator	ERa coact inh	ERb coact inh
Cc1ccc(SCc2cc(=O)[nH]c(/N=C(\N)Nc3ccc(C)c(C)c3)n2)cc1	x	n	x	x	x	x
Cc1nc2ccccc2c(=O)n1/N=C/c1ccc(N(C)C)cc1	n	n	n	n	n	n
COc1ccc(-c2nnc(SCC(=O)c3ccc[nH]3)o2)cc1	x	n	x	x	x	x
COc1ccc(-c2csc(N3CCOCC3)n2)cc1OC	n	n	n	61	n	n
COC(=O)c1sccc1NC(=O)c1cc(OC)cc(OC)c1	x	n	440[fluorescence artefact?]	x	n	n
COc1ccc(-c2nnc(-c3ccc(Br)o3)o2)cc1OC	n	n	n	n	n	n
Cc1ccc(C(=O)Oc2oc(-c3ccco3)nc2C=Nc2ccc(Cl)cc2)cc1	x	n	n	x	n	n
COc1ccc2nc3sc(C(=O)NCc4cccs4)c(N)c3cc2c1	74	x	n	n	54[fluorescence artefact?]	n
COc1ccc(-c2nnc(SCC(=O)NC(=O)NCc3ccccc3)o2)cc1	x	n	312[fluorescence artefact?]	x	n	n
O=C(CN(Cc1ccccc1F)S(=O)(=O)c1ccc(Cl)cc1)NCCCO	n	x	n	n	n	n
Cc1nn(-c2ccccc2)c2sc(C(=O)N3CCOCC3)cc12	94	n	n	58	n	n
CC(=O)C(C(C)=O)c1c(Cl)c(O)c(O)c2c(C(=O)c3ccccc3)coc12	n	n	n	n	n	55[fluorescence artefact?]
Cn1nc(C(=O)Nc2cccc(C(F)(F)F)c2)c2ccccc2c1=O	x	n	x	x	x	x
CCCn1c(C)cc(=O)c2cc(NC(=O)c3cnccn3)ccc21	n	n	226[fluorescence artefact?]	n	n	n
C/C(=N/NC(=O)c1cc2ccccc2cc1O)C1C(=O)c2ccccc2C1=O	x	n	n	x	78[fluorescence artefact?]	65[fluorescence artefact?]
CCc1cc(C(=O)OC)c(NC(=O)C2CC(=O)NN2Cc2ccccc2)s1 (configuration not stated)	x	n	x	x	x	x
COCCNC(=O)c1cc(-c2cccs2)on1	n	x	x	145	x	x
CCCOCC1CC2(SC(=Nc3ccc(C)cc3)NC2=O)C(=O)O1 (configuration not stated)	n	n	n	n	n	69[fluorescence artefact?]
CCOc1ccc(-c2nnn(CC(=O)c3cc(OC)ccc3OC)n2)cc1	n	n	n	n	n	n
C=CCn1c(SCC(=O)c2ccc(OC)cc2)nnc1C(C)NC(=O)c1cccs1 (configuration not stated)	n	n	n	n	n	n
CCn1c(NN)nc2sc3c(c2c1=O)CCC3	x	n	n	x	n	52
O=C(OCC(=O)c1c[nH]c2ccccc12)C1=COCCO1	109.2	n	n	54.8	n	n
Cc1c(C(=O)NCc2ccco2)sc2nc(-c3ccccc3)cn12	52	x	n	87	n	n
CC1C(=NO)C(C)C(c2ccc(N(C)C)cc2)NC1c1ccc(N(C)C)cc1 (configuration not stated)	n	n	n	n	n	n
CC1CCCCN1C(=O)CSc1nnc(CSc2ncccn2)n1C (configuration not stated)	x	n	n	x	n	n
SMILES	SF-1 act	PTK2B oligo ant	ERa SRC1 pot	RORa activator	ERa coact inh	ERb coact inh
O=C(CCc1ccccc1)NC(NC(=S)Nc1ccc(Cl)cc1)C(Cl)(Cl)Cl (configuration not stated)	x	n	x	x	x	x
COc1ccc2nc(NC(=O)C3COc4ccccc4O3)sc2c1 (configuration not stated)	n	x	n	n	n	n
C=C(C)CSc1nc2c(cc1C#N)CCC2	n	n	n	n	n	99[fluorescence artefact?]
COc1ccc2oc(=O)c(-c3nnc(NCc4ccco4)s3)cc2c1	81	n	n	80	n	57[fluorescence artefact?]
CCOC(=O)c1cn(-c2ccc(F)c(F)c2F)c2c(F)c(F)c(F)cc2c1=O	x	n	x	x	x	x
Cc1ccc(-c2cc(C(=O)NCCN3CCOCC3)no2)cc1	n	n	n	n	n	n
CCN(CC)S(=O)(=O)c1cccc(-c2cn3cc(C)ccc3n2)c1	x	n	n	x	n	n
CN(C(=O)Cn1c(=O)n(CCCCC(=O)NC2CCCC2)c(=O)c2ccccc21)C1CCCCC1	n	x	n	n	n	n
COc1cccc(C(=O)N(Cc2ccccc2)Cc2cc3cc4c(cc3[nH]c2=O)OCCO4)c1	x	-3.3	n	x	n	n
O=C1c2ccsc2SCCN1Cc1cccc(Cl)c1	x	n	n	x	n	n
Cc1ccc(S(=O)(=O)NCCn2c(C)cc3ccccc32)cc1	n	x	376.4	n	n	n
CC(C)NC(=O)c1cc(-c2ccco2)on1	n	n	n	n	n	n
O=c1c2[nH]c3ccccc3c2ncn1CCN1CCNCC1	n	n	n	n	n	n
CCOC(=O)N1CCC(N2Cc3cccc(C(=O)Nc4ccc(OC)c(OC)c4)c3C2=O)CC1	54	x	n	n	n	n
N#C/C(=C\c1ccccc1)c1nc2ncccc2[nH]1	x	n	x	x	x	x
CCc1ccc(C(=O)Cn2ncc(Cl)c(Cl)c2=O)cc1	x	n	n	x	n	52
COc1ccc(C(=O)Nc2cccc(OC)c2)cc1	81	n	n	n	n	n
Cc1ccc(-c2nc3cnccn3c2Nc2ccccc2)o1	n	x	n	49	n	n
COCc1nnc(NC(=O)c2ccco2)s1	n	n	n	n	n	n
CCOC(=O)N1CCN(c2c(NCCCN3CCCCCC3)c(=O)c2=O)CC1	x	x	n	x	n	n
O=C(O)C1CCCCC1C(=O)NCCCc1ccccc1 (configuration not stated)	n	n	268	n	n	n
CCCCCCSC1=C(C#N)C(c2ccc(O)cc2)CC(=O)N1 (configuration not stated)	n	-3.3	n	n	n	n
CCOc1ccc(NC(=O)CN(C2CCCCC2)S(C)(=O)=O)cc1	x	n	n	x	n	n
Cc1nc2ccccc2c2oc(C(=O)NCc3ccccn3)cc12	n	n	n	n	n	n
N#Cc1c(N)nc(SCc2ccccc2)c(C#N)c1-c1ccco1	n	n	213	n	n	n
SMILES	SF-1 act	PTK2B oligo ant	ERa SRC1 pot	RORa activator	ERa coact inh	ERb coact inh
CC(C)c1nnc(NC(=O)C2CCN(c3nc4ccccc4s3)CC2)s1	n	n	n	n	67[fluorescence artefact?]	n
CC(c1ccccc1F)n1cc(C(=O)NCCc2ccco2)nn1 (configuration not stated)	n	n	n	n	n	n
CC(C)(C)OC(=O)N[C@@H](Cc1ccccc1)c1nnc(SCC(=O)O)o1	n	n	n	n	n	92[fluorescence artefact?]
O=C(NCc1cccs1)c1cc(-c2ccccc2)on1	n	n	n	n	n	n
CCOc1ccc(N2CC(C(=O)OCC(=O)NCc3ccccc3)CC2=O)cc1 (configuration not stated)	x	n	x	x	x	x
CCCc1nc(SCC(=O)NCc2ccc3c(c2)OCO3)c2c(=O)n(C)c(=O)n(C)c2n1	n	x	n	n	n	n
